This note sets out measurements from ChEMBL document CHEMBL4177761, “Highlights of the Structure-Activity Relationships of Benzimidazole Linked Pyrrolidines Leading to the Discovery of the Hepatitis C Virus NS5A Inhibitor Pibrentasvir (ABT-530)” (J Med Chem, 2018).

SMILES strings stand for the structures. Positions count from the first letter of the chain named. Values after ≈ are worked out from the molar mass of the structure shown.

Data set [1] in a line: Intrinsic clearance in human microsomes. Format: ADME, Microsome.
Data set [2] can be described thus: Intrinsic clearance in rat microsomes. The format is ADME, Microsome.
Data set [3] in a line: Solubility of the compound by CLND method. Format: physicochemical.
Data set [4] in a line: Permeability of the compound by PAMPA. The format is ADME. The following applies: read-out: permeability. Background: PAMPA measures passive passage across an artificial lipid membrane.
A short description of data set [5]: AUC (0 to infinity) in mouse at 3 mg/kg, po by LC-MS method. Format: ADME, organism-based. Details: dose 3 mg/kg, route oral, time infinity. The following applies: in vivo. Put shortly: (§1)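 Single dose, 3 mg/kg, in mouse or rat. IV vehicle: DMSO:Tween 80:PEG-400:D5W 2:5:20:73 (v/v). PO vehicle: Phosol 53 MCT:PEG-400:Poloxamer 124:Cremophor RH40 40:20:20:20 (w/w). Acetonitrile protein precipitation, then LC-MS/MS in negative-ion MRM against an internal standard; LOQ ~20 ng/mL.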

The nature of data set [6]: Lipophilicity, log D of the compound by HPLC method. The format is physicochemical.
Data set [7] can be described thus: Tmax in mouse at 3 mg/kg, po by LC-MS method. Format: ADME, organism-based. As to conditions: in vivo.
A short description of data set [8]: Drug level in mouse at 3 mg/kg, po at 24 hrs by LC-MS method. The format is ADME, organism-based. As to conditions: in vivo, read-out: Drug uptake. Put shortly: as §1
Data set [9] can be described thus: Cmax in mouse at 3 mg/kg, po by LC-MS method. The format is ADME, organism-based. Details: dose 3 mg/kg, route oral. As to conditions: in vivo. Summed up: as §1
In data set [10] the test system is T1, Nonstructural protein 5A (Hepatitis C virus), Q5L478 [Y93N].
T1 sequence (whole entry): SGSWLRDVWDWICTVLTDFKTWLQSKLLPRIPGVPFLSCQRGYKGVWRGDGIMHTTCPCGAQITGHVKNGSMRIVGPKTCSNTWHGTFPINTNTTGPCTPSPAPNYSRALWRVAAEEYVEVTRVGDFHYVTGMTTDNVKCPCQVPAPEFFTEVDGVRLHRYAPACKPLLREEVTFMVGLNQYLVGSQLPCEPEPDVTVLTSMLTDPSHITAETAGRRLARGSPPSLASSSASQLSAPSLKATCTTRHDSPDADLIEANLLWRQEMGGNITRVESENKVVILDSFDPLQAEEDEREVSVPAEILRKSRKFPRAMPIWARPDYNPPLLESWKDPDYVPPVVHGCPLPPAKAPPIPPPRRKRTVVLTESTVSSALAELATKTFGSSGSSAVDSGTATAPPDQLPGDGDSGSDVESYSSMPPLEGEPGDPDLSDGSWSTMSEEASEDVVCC
Kind of data set: Inhibition of NS5A Y93N mutant in HuH7 cell infected HCV genotype 1a H77 assessed as decrease in viral replication after 4 days by luciferase reporter gene assay relative to wild type protein. The following applies: Hepatitis C virus (isolate H77). Put shortly: (§2)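 Stable subgenomic luciferase replicons in Huh-7 cells: genotype 1a-H77 carrying NS5A substitutions M28T, Q30E, Q30R, Y93C, Y93H or Y93N, tested alongside the wild-type replicon. Cells are incubated 4 days with compound in DMEM with 5% FBS. Luciferase read-out, EC50 by 4-parameter logistic fit, and fold change versus wild type.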
(In general: In a reporter assay the amount or activity of a reporter protein is the signal.)

Data set [11] deals with T2, Nonstructural protein 5A (Hepatitis C virus) (UniProt Q5L478).
T2 sequence (whole entry): T1 sequence (whole entry) with N93Y
The data set can be described thus: Inhibition of NS5A Q30R mutant in HuH7 cell infected HCV genotype 1a H77 assessed as decrease in viral replication after 4 days by luciferase reporter gene assay relative to wild type protein. The following applies: Hepatitis C virus (isolate H77). Summed up:
as §2

Data set [12] relates to T3, Nonstructural protein 5A (Hepatitis C virus), Q5L478 [Y93H].
T3 sequence (whole entry): T1 sequence (whole entry) with N93H
The data set can be described thus: Inhibition of NS5A Y93H mutant in HuH7 cell infected HCV genotype 1b Con1 assessed as decrease in viral replication after 4 days by luciferase reporter gene assay relative to wild type protein. As to conditions: Hepatitis C virus (isolate Con1). Summed up: (§3)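 Stable subgenomic luciferase replicons in Huh-7 cells: genotype 1b-Con1 carrying NS5A Y93H or Y93N, tested alongside the wild-type replicon. Cells are incubated 4 days with compound in DMEM with 5% FBS. Luciferase read-out, EC50 from a 4-parameter logistic fit, expressed as fold change versus wild type.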

Data set [13] addresses T2, Nonstructural protein 5A (Hepatitis C virus). Kind of data set: Inhibition of NS5A M28T mutant in HuH7 cell infected HCV genotype 1a H77 assessed as decrease in viral replication after 4 days by luciferase reporter gene assay relative to wild type protein. The following applies: Hepatitis C virus (isolate H77). Summed up: as §2
Data set [14] deals with T3, Nonstructural protein 5A (Hepatitis C virus), Q5L478 [Y93H]. The data set can be described thus: Inhibition of NS5A Y93H mutant in HuH7 cell infected HCV genotype 1a H77 assessed as decrease in viral replication after 4 days by luciferase reporter gene assay relative to wild type protein. The following applies: Hepatitis C virus (isolate H77). Put shortly: as §2
The subject of data set [15] is T4, Nonstructural protein 5A (Hepatitis C virus), Q5L478 [Y93C].
T4 sequence (whole entry): T1 sequence (whole entry) with N93C
Kind of data set: Inhibition of NS5A Y93C mutant in HuH7 cell infected HCV genotype 1a H77 assessed as decrease in viral replication after 4 days by luciferase reporter gene assay relative to wild type protein. As to conditions: Hepatitis C virus (isolate H77). Summed up:
as §2

Data set [16] has as its system T1, Nonstructural protein 5A (Hepatitis C virus), Q5L478 [Y93N]. The data set can be described thus: Inhibition of NS5A Y93N mutant in HuH7 cell infected HCV genotype 1b Con1 assessed as decrease in viral replication after 4 days by luciferase reporter gene assay relative to wild type protein. As to conditions: Hepatitis C virus (isolate Con1). Put shortly:
as §3

Data set [17] addresses T2, Nonstructural protein 5A (Hepatitis C virus). Kind of data set: Inhibition of NS5A Q30E mutant in HuH7 cell infected HCV genotype 1a H77 assessed as decrease in viral replication after 4 days by luciferase reporter gene assay relative to wild type protein. The following applies: Hepatitis C virus (isolate H77). Summed up:
as §2

Turning to `COC(=O)N[C@H](C(=O)N1CCC[C@H]1c1nc2ccc([C@H]3CC[C@H](c4ccc5nc([C@@H]6CCCN6C(=O)[C@@H](NC(=O)OC)C(C)C)[nH]c5c4)N3c3cc(Cl)c(N4CCCCC4)c(Cl)c3)cc2[nH]1)C(C)C`, the results for the CLint scaled in data set [1] and in data set [2] were < 25 mL/min/kg and 50 mL/min/kg, respectively. The solubility (kinetic) (commonly solubility judged after dilution from a stock solution rather than from solid) in data set [3] is < 0.6 µM. The Papp in data set [4] was 0.03 ×10⁻⁶ cm/s. For the same compound, in data set [5], the AUC(0-inf) (usually total exposure, with the tail of the curve extrapolated) was 960 ng·h/mL. The logD (in general, the decadic logarithm of the distribution of all forms, ionised or not, between an organic phase and buffer at a given pH) in [6] turned out to be 5.9.

As for `COC(=O)N[C@H](C(=O)N1CCC[C@H]1c1nc2cc([C@H]3CC[C@H](c4cc5nc([C@@H]6CCCN6C(=O)[C@@H](NC(=O)OC)C(C)C)[nH]c5cc4F)N3c3cc(F)c(N4CCC(c5ccccc5)CC4)c(F)c3)c(F)cc2[nH]1)C(C)C`, the Tmax (in general, the time from dosing to the highest level) in data set [7] is 24 h. Also, the concentration at 24 h in data set [8] is 754 nM. In data set [5], this compound returned an AUC(0-inf) of 14000 ng·h/mL. For the same compound, in data set [9], the Cmax (as a rule, the peak of the concentration-time curve) worked out at 754 nM.

Consider `COC(=O)N[C@H](C(=O)N1CCC[C@H]1c1nc2ccc([C@H]3CC[C@H](c4ccc5nc([C@@H]6CCCN6C(=O)[C@@H](NC(=O)OC)C(C)C)[nH]c5c4)N3c3ccc(N4CCCCC4)c(F)c3)cc2[nH]1)C(C)C`, for which the figures for the CLint scaled in [1] and in [2] were 140 mL/min/kg and 162 mL/min/kg, respectively. The same compound showed a kinetic solubility in data set [3] of 2.5 µM (≈ 2.33 µg/mL). For the same compound, the Papp in data set [4] came out at 0.01 ×10⁻⁶ cm/s. In data set [5], the AUC(0-inf) turned out to be 2000 ng·h/mL. The same compound returned a logD in [6] of 4.7.

For the compound `COC(=O)N[C@H](C(=O)N1CCC[C@H]1c1nc2ccc([C@H]3CC[C@H](c4ccc5nc([C@@H]6CCCN6C(=O)[C@@H](NC(=O)OC)C(C)C)[nH]c5c4)N3c3ccc(N4CCOCC4)cc3)cc2[nH]1)C(C)C`, the CLint scaled – broadly, the rate of metabolic loss divided by the concentration – in data set [1] is 113 mL/min/kg; in data set [2], 108 mL/min/kg. The kinetic solubility in [3] stood at 14.2 µM (≈ 13 µg/mL). In data set [4], the Papp came out at 0.73 ×10⁻⁶ cm/s. Besides, in [5], the AUC(0-inf) came to 2 ng·h/mL. The same compound came in with a logD in [6] of 3.2.

Turning to `COC(=O)N[C@H](C(=O)N1CCC[C@H]1c1nc2cc(F)c([C@H]3CC[C@H](c4cc5[nH]c([C@@H]6CCCN6C(=O)[C@@H](NC(=O)OC)[C@@H](C)OC)nc5cc4F)N3c3cc(F)c(N4CCC(c5ccccc5)CC4)c(F)c3)cc2[nH]1)[C@@H](C)OC`, the fold change (FC) in [10] came out at 5; in data set [11], 1; in data set [12], 1; in [13] it was 1; in data set [14] it was 6; in data set [15], 1. In addition, the figures for the fold change (FC) in [16] and in data set [17] were 0.3 and 2, respectively.

Turning to `COC(=O)N[C@H](C(=O)N1CCC[C@H]1c1nc2cc(F)c([C@H]3CC[C@H](c4cc5[nH]c([C@@H]6CCCN6C(=O)[C@@H](NC(=O)OC)C(C)C)nc5cc4F)N3c3cc(F)c(N4CCC(c5ccc(F)cc5)CC4)c(F)c3)cc2[nH]1)C(C)C`, the Tmax in data set [7] turned out to be 24 h. The concentration at 24 h in [8] worked out at 1710 nM. The compound further registered an AUC(0-inf) in data set [5] of 26100 ng·h/mL. This compound returned a Cmax in data set [9] of 1710 nM.

For the compound `COC(=O)N[C@H](C(=O)N1CCC[C@H]1c1nc2ccc([C@H]3CC[C@H](c4ccc5nc([C@@H]6CCCN6C(=O)[C@@H](NC(=O)OC)C(C)C)[nH]c5c4)N3c3cc(F)c(N4CCC(c5ccccc5)CC4)c(F)c3)cc2[nH]1)C(C)C`, the fold change (FC) came out at 145 in [10]; 7 in [11]; 1 in data set [12]; 3 in [13]; 72 in data set [14]; 6 in [15]. Further, the fold change (FC) in data set [16] is 1; in [17] it was 69.
